In the library only some 2.6% were active in any assay of this set; here they are far more common.
AF4-AF9 inh: MLL-AF4/AF9 protein interaction inhibition; AlphaScreen, biotin-AF4 peptide binding to FLAG-AF9; AID 651704; P42568; inhibition, % at 10 µM; hit rate 0.47% among 350,000;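 active means every replicate reaching a set inhibition limit, whatever the replicate mean, cut at about 25% in these data; inconclusive means mean inhibition reaches that limit but some replicates miss it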
RAD52 inh: blocks human RAD52 DNA annealing; P43351; recombinant RAD52 DNA annealing, FRET fluorescence; inhibition, % at 18.7 µM; hit rate 0.46% among 360,000;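 active means every replicate showing at least 50% inhibition; inconclusive means mean inhibition at least 50% but not in every replicate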
RAD54 inh: inhibitors of human RAD54 branch migration. AID 602329. inhibition, % at 10.4 µM. Q92698. hit rate 0.14% among 360,000. RAD54 Holliday junction branch migration, FAM/BHQ fluorescence;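 active means mean normalized replicate activity at least 40 and at least half of replicates scoring 40 or more; inconclusive means only one of the two criteria met; inactive means mean below 40 and under half of replicates reaching 40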;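 further: inhibitors cause a drop in the FAM fluorescence signal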
INS-1E GSIS act: GLuc luminescence reporter in INS-1E cells, primary screen for activators of glucose-dependent secretion of insulin; INS-1E GLuc reporter insulin secretion, 2-3 h; activation, % at 16.6 µM; hit rate 0.61% among 370,000;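 active means lowest replicate activation of at least 40%, so every replicate reaches that level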
E-selectin induc: induces E-selectin expression in human endothelial cells; hit rate 0.37% among 260,000; AID 686992; activation, % at 7.58 µM; HUVEC E-selectin immunofluorescence imaging; normalized: neutral wells 0, TNF-alpha wells 100; P16581;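 active means mean E-selectin-positive cell signal at least 10% of the positive control, reached in at least 60% of replicates, without over 20% cell loss; inconclusive means no rule given, readout overlaps actives, possibly toxicity-flagged; inactive means the rest, including those meeting only one limit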
Target sequence (P16581 whole entry, looked up): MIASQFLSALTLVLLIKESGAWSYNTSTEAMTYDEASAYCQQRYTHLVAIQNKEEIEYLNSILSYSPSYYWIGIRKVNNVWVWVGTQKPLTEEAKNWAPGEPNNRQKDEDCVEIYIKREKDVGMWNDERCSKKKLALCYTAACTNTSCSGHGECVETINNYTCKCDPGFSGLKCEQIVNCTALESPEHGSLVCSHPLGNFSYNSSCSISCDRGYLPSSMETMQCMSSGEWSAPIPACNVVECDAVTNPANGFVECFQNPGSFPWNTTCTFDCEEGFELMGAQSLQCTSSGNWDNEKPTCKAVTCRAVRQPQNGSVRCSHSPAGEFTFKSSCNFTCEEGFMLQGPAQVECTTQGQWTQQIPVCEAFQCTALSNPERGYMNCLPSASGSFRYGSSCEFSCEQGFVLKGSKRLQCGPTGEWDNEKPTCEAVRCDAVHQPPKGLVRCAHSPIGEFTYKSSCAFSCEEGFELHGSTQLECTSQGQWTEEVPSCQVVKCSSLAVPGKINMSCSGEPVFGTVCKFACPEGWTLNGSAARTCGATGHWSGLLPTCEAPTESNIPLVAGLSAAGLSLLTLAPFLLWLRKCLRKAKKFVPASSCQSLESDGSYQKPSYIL
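Test system: HUVEC; input: 3,000 HUVEC/well; measured by: immunofluorescence imaging; read-out: % PE-positive cells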
Ecoli rRNA inh: inhibitors of bacterial rRNA selective over humanized ribosomes; E. coli WT GFP vs humanized-ribosome RFP mutants, fluorescence, 24 h; stronger effect = lower value; DMSO median 0, no signal -100; GFP signal change (wild-type ribosome), % (concentration not given with the values); hit rate 1.6% among 350,000;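 active means significant combined selectivity score with lowered wild-type GFP, culture density cut under 30%, mutant RFP and density less affected; inactive means any of these conditions unmet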
A number is an active result; 0 = inactive; ? = inconclusive; - = no result given; ! = repeats disagree.

SMILES	AF4-AF9 inh	RAD52 inh	RAD54 inh	INS-1E GSIS act	E-selectin induc	Ecoli rRNA inh
CN(c1ccccc1)S(=O)(=O)c1ccc(Cl)c(C(=O)OCC(=O)c2c(N)n(C)c(=O)n(C)c2=O)c1	0	0	0	0	0	-21
O=[N+]([O-])c1ccc(NN=Cc2ccc(O)cc2O)nc1	0	0	0	0	0	-22
Cc1ccc(S(=O)(=O)N(C)C[C@@H]2Oc3ccc(NC(=O)CCN4CCOCC4)cc3C(=O)N([C@H](C)CO)C[C@@H]2C)cc1	0	0	0	0	0	0
CC(=O)Nc1nc(NC(=O)C(Cl)(Cl)Cl)n(-c2ccccc2)n1	0	0	-	-	0	-23
O=C(C[C@@H]1CC[C@H]2[C@@H](COC[C@H](O)CN2CC2CC2)O1)NCc1ccc(Cl)cc1	0	0	0	0	0	0
O=C(Nc1nc2ccccc2s1)Nc1ccc(F)cc1F	0	0	0	0	-	0
COc1ccc(S(=O)(=O)N(C)C[C@@H]2Oc3ccc(NC(=O)c4ccncc4)cc3C(=O)N([C@@H](C)CO)C[C@@H]2C)cc1	0	0	0	0	37	0
COCCOC(=O)c1c(C)n(C)c2ccc(OC(=O)c3c(OC)cccc3OC)cc12	0	0	0	0	0	0
Cc1noc(C)c1NC(=O)N(C)C[C@@H]1OCCCC[C@H](C)Oc2ccc(N(C)C)cc2C(=O)N([C@@H](C)CO)C[C@@H]1C	0	0	0	0	0	0
COc1ccccc1NC(=O)CSc1nnc2ccc(-c3cccnc3)nn12	0	0	0	0	0	0
O=C(NCCN1CCCC1)c1ccc2c(c1)N(Cc1cccc(Cl)c1)C(=O)c1ccccc1S2(=O)=O	0	0	0	0	-	0
O=C1NC[C@@H](CCCCN2C[C@H](Cc3ccccc3)N(CC3CCCCC3)C(=O)C2=O)N(CCc2ccc(O)cc2)C1=O	0	0	-	0	0	0
CC1CC(C)CN(C(=O)/C=C/c2ccc([N+](=O)[O-])s2)C1 (centres undefined)	0	0	0	0	-	-29.1
CC(C)c1ccc2oc(=O)cc(CN3CCN(c4ccccc4)CC3)c2c1	-	-	0	0	-	-
CC(=O)N(C)C[C@H]1Oc2ncc(C#CCC3CCCC3)cc2C(=O)N([C@@H](C)CO)C[C@H]1C	0	0	0	0	0	0
O=c1[nH][nH]c2c1C(c1ccc(Cl)c(Cl)c1)OC(CCc1ccccc1)C2 (centres undefined)	0	0	-	56	0	0
C[C@@H]1CN([C@H](C)CO)S(=O)(=O)c2ccc(C3=CCCC3)cc2O[C@@H]1CN(C)C(=O)C1CC1	-	-	-	0	0	0
CCc1ccc(/C=C2\SC(N3CCCC3)=NC2=O)cc1	0	0	-	0	0	-15
COC(=O)C1=C(C)NC2=C(C(=O)c3ccccc32)C1c1cccc(OC)c1 (centres undefined)	0	0	0	-	-	-
COc1cccc(NC(=O)Nc2ccc3c(c2)OC[C@@H](C)NC[C@H](C)[C@@H](OC)CN(C)C3=O)c1	0	76	0	0	0	0
COC(=O)C1=C(C)N(Cc2cccc(C(F)(F)F)c2)C(=NCc2ccc(C(F)(F)F)cc2)NC1c1ccc(Cl)cc1 (centres undefined)	0	0	-	-	0	0
COc1ccc(S(=O)(=O)N2CCC(C(=O)NCc3ccccn3)CC2)cc1OC	-	-	0	46	-	-
C[C@H](CO)N1C[C@H](C)[C@@H](CN(C)C(=O)NC2CCCCC2)OCCCC[C@H](C)Oc2ccc(NC(=O)CCCN(C)C)cc2C1=O	0	0	0	0	0	0
O=C(C[C@@H]1C=C[C@@H](NC(=O)C2CC2)[C@H](CO)O1)NCc1ccncc1	0	0	0	0	0	0
C[C@@H]1CN([C@@H](C)CO)C(=O)c2cccc(NC(=O)Nc3ccc(F)cc3)c2O[C@H]1CN(C)S(=O)(=O)c1cn(C)cn1	-	-	-	0	0	0
SMILES	AF4-AF9 inh	RAD52 inh	RAD54 inh	INS-1E GSIS act	E-selectin induc	Ecoli rRNA inh
Cc1noc(C)c1NC(=O)N(C)C[C@@H]1Oc2ccc(NC(=O)Cn3cnnn3)cc2C(=O)N([C@@H](C)CO)C[C@@H]1C	0	0	0	0	103	0
Cc1nc(NC(=O)c2ccc(F)cc2)sc1C(=O)Nc1ccc2c(c1)CCC2	-	-	0	-	-	-
C[C@@H]1CN([C@H](C)CO)C(=O)c2cc(N(C)C)ccc2O[C@H]1CN(C)S(=O)(=O)c1cn(C)cn1	0	0	0	0	62.7	0
COc1ccc(S(=O)(=O)N(C)C[C@H]2Oc3ccc(NC(=O)c4ccncc4)cc3C(=O)N([C@@H](C)CO)C[C@H]2C)cc1	0	0	0	0	0	0
CN1C(=O)c2cc(NC(=O)NCc3ccccc3)ccc2OC[C@@H]2O[C@@H](CC(=O)O)CC[C@H]21	0	0	0	0	0	0
Cc1ccnc(NC(=O)c2ccc([N+](=O)[O-])o2)c1	-	-	0	0	-	-
Cc1noc(C)c1NC(=O)N(C)C[C@@H]1Oc2ccc(NC(=O)c3ccncc3)cc2C(=O)N([C@H](C)CO)C[C@H]1C	0	0	0	0	354	0
C[C@@H]1CN([C@H](C)CO)C(=O)Cc2cc(NS(=O)(=O)c3cccs3)ccc2O[C@@H]1CN(C)CC1CC1	0	0	0	0	0	0
Cc1ccc(-c2n[nH]c(=S)n2/N=C/c2c(C)nn(-c3ccccc3)c2C)cc1	-	-	-	203	0	-
COc1ccc(S(=O)(=O)N2CCOC2CNC(=O)C(=O)NCCc2c[nH]c3ccccc23)cc1C (centres undefined)	0	0	0	-	0	-15
Cc1noc(C)c1S(=O)(=O)Nc1ccc2c(c1)CC(=O)N([C@H](C)CO)C[C@H](C)[C@@H](CN(C)S(=O)(=O)c1c(C)noc1C)O2	0	0	0	0	0	0
O=C(Nc1ccc(Cl)cc1)Nc1ccc(-c2cnco2)cc1	0	0	0	0	0	-21.9
COC(=O)c1sccc1NC(=S)N(C)C1CCCCC1	0	0	-	0	0	-26
C[C@@H]1CN([C@H](C)CO)C(=O)c2cc(NC(=O)Cc3ccccc3)ccc2O[C@H]1CN(C)C(=O)NC1CCCCC1	0	0	0	0	71	0
C[C@@H]1CN([C@H](C)CO)C(=O)c2cc(C#CCN(C)C)cnc2O[C@H]1CN(C)S(=O)(=O)c1cn(C)cn1	0	0	0	40.4	0	0
OCCN=c1cc(-c2ccccc2)oc2ccc(Cl)cc12	-	-	82	-	-	-
CC(=O)c1ccc(-n2c(C)ccc2-c2ccccc2)cc1	-	-	0	0	-	-
COc1cccc(-c2ccc([C@H]3[C@@H](C#N)N(C(=O)Cc4ccccc4)[C@@H]3CO)cc2)c1	0	0	0	0	0	0
COc1ccc(NC(=O)Nc2ccc3c(c2)C(=O)N([C@@H](C)CO)C[C@@H](C)[C@H](CN(C)Cc2ccc(C(F)(F)F)cc2)OCCCC[C@@H](C)O3)cc1	0	0	0	0	0	0
CCCNC(=O)Nc1ccc2c(c1)C(=O)N(C)C[C@H](OC)[C@@H](C)CN(C(=O)C1CC1)[C@H](C)CO2	0	0	0	0	0	0
O=C(NC1CCCC1)c1cc(-c2ccccc2O)on1	0	0	0	0	47	0

Screening results from PubChem BioAssay.
